In ChEMBL document CHEMBL1151946, “Doxazosin-related alpha1-adrenoceptor antagonists with prostate antitumor activity” (J Med Chem, 2009):
The source made the active and inactive calls. The rule behind the calls is not given here.

How the values were obtained:
[1] = test system: LNCaP; assay: Cytotoxicity against human LNCAP cells after 72 hrs by CellTitter-Glo luminescent cell viability assay; assay type: functional, cell-based
[2] = test system: NHDF; assay: Induction of apoptosis in human NHDF cells assessed as caspase 3/7 activation after 24 hrs Caspase-Glo 3/7 assay; assay type: functional, cell-based
[3] = molecular target: T1, Alpha-1D adrenergic receptor (Homo sapiens, UniProt P25100); assay: Displacement of [3H]prazosin from human Alpha-1D adrenoceptor expressed in CHO cells; assay type: cell-based
T1 sequence (P25100 whole entry): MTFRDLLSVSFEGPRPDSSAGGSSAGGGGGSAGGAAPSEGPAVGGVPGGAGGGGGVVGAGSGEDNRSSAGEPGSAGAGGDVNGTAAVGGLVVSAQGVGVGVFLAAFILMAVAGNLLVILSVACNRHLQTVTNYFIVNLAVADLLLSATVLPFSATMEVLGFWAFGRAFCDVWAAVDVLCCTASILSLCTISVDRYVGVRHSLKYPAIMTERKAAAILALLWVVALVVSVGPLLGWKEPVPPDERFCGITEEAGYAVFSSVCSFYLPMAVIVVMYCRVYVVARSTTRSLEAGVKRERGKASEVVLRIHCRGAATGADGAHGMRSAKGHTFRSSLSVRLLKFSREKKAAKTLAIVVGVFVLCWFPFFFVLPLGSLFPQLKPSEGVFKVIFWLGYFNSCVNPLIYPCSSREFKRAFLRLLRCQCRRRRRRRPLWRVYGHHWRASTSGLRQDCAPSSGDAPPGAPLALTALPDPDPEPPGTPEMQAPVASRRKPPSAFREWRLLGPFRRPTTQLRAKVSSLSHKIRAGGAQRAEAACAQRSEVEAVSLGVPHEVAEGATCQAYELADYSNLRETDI
Outline: (§1)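 Radioligand competition binding used [3H]prazosin on membranes of CHO cells expressing human α1a, α1b or α1d adrenoceptor. IC50 values were converted to pKi by the Cheng-Prusoff equation. Data come from two to three experiments run in triplicate, agreeing within ±20%.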

[4] = test system: PC-3; assay: Induction of apoptosis in human PC3 cells assessed as caspase 3/7 activation after 24 hrs by Caspase-Glo 3/7 assay; assay type: functional, cell-based; details: PC-3, 24 h
[5] = molecular target: T2, Alpha-1D adrenergic receptor (Rattus norvegicus) (UniProt P23944); assay: Antagonist activity at rat Alpha-1D adrenoceptor assessed as inhibition if norepenephrine-induced contraction of thoracic aorta; assay type: functional, tissue-based
T2 sequence (whole entry): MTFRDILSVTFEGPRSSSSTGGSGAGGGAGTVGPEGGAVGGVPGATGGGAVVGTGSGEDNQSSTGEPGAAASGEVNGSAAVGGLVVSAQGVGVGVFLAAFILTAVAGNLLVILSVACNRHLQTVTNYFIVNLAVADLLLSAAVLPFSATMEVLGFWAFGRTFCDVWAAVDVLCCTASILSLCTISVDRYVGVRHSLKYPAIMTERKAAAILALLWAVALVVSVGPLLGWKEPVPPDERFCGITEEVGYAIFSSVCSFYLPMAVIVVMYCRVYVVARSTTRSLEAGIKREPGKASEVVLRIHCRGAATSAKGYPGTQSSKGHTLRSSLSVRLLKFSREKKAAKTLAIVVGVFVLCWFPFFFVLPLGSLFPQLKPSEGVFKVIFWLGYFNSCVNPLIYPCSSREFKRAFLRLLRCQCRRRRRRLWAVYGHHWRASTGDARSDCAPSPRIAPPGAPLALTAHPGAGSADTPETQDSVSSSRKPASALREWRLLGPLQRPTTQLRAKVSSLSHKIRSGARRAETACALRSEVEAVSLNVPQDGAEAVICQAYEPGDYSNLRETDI
Outline: (§2)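 Isolated rat tissue contraction assay. The α1A response used vas deferens with (-)-noradrenaline as agonist, α1D used thoracic aorta with (-)-noradrenaline, and α1B used spleen with (-)-phenylephrine. pA2 values are means ± SEM over three antagonist concentrations, each tested at least four times. Where the Schild slope differed from unity, pKB was calculated by van Rossum at the lowest antagonist concentration giving log(CR−1) ≥0.5.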

[6] = test system: LNCaP; assay: Induction of apoptosis in human LNCAP cells assessed as caspase 3/7 activation after 24 hrs Caspase-Glo 3/7 assay; assay type: functional, cell-based
[7] = molecular target: T3, Alpha-1B adrenergic receptor (Homo sapiens, UniProt P35368); assay: Displacement of [3H]prazosin from human Alpha-1B adrenoceptor expressed in CHO cells; assay type: cell-based; outline: as §1
T3 sequence (P35368 whole entry): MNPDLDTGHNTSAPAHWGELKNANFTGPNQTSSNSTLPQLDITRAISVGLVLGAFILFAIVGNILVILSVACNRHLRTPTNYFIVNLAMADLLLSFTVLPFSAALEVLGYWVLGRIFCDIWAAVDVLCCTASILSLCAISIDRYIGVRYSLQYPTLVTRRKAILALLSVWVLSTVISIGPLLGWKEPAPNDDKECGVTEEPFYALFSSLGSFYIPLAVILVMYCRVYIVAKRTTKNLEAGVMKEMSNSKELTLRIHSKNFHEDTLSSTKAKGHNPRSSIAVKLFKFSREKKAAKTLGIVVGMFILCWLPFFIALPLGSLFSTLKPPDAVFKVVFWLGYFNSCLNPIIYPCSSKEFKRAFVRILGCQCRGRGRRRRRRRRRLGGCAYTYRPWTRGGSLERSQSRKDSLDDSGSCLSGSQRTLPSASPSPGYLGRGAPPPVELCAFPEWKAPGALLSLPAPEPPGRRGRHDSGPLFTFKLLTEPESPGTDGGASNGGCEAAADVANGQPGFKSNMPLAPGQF

[8] = molecular target: T4, Alpha-1B adrenergic receptor (Rattus norvegicus) (UniProt P15823); assay: Antagonist activity at rat Alpha-1B adrenoceptor assessed as inhibition if phenylephrine-induced contraction of spleen; assay type: functional, tissue-based; outline: as §2
T4 sequence (whole entry): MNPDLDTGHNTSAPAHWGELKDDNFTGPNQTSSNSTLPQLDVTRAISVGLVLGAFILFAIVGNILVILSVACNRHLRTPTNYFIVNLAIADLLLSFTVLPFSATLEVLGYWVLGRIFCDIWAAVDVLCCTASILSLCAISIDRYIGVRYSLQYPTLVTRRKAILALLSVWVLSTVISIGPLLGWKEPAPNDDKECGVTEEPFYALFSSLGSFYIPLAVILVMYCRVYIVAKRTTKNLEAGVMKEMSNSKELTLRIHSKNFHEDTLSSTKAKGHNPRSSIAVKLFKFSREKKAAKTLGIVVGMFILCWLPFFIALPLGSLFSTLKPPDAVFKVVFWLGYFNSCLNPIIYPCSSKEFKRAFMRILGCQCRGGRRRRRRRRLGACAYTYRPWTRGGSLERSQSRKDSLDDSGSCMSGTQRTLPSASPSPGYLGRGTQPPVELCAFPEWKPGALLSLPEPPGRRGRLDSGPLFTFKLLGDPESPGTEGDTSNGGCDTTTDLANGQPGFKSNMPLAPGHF

[9] = test system: DU-145; assay: Cytotoxicity against human DU145 cells after 72 hrs by CellTitter-Glo luminescent cell viability assay; assay type: functional, cell-based; details: DU-145, 72 h
[10] = test system: PC-3; assay: Cytotoxicity against human PC3 cells after 72 hrs by CellTitter-Glo luminescent cell viability assay; assay type: functional, cell-based; details: PC-3, 72 h
[11] = molecular target: T5, Alpha-1A adrenergic receptor (Rattus norvegicus) (UniProt P43140); assay: Antagonist activity at rat alpha1A adrenoceptor assessed as inhibition if norepinephrine-induced contraction of vas deference; assay type: functional; outline: as §2
T5 sequence (whole entry): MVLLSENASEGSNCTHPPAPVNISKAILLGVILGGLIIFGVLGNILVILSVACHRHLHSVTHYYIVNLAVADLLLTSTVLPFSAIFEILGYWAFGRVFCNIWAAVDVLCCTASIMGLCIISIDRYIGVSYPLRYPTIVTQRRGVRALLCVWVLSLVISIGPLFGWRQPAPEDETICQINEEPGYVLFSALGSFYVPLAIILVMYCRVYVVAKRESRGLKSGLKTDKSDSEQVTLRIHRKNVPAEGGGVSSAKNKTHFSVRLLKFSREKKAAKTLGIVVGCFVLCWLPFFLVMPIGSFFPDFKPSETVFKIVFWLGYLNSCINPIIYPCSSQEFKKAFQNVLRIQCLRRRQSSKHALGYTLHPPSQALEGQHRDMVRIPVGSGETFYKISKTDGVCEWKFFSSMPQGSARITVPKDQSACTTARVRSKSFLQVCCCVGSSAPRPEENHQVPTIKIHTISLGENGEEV

[12] = test system: NHDF; assay: Cytotoxicity against human NHDF cells after 72 hrs by CellTitter-Glo luminescent cell viability assay; assay type: functional, cell-based
[13] = test system: DU-145; assay: Induction of apoptosis in human DU145 cells assessed as caspase 3/7 activation after 24 hrs Caspase-Glo 3/7 assay; assay type: functional, cell-based
[14] = molecular target: T6, Alpha-1A adrenergic receptor (Homo sapiens, UniProt P35348); assay: Displacement of [3H]prazosin from human alpha1A adrenoceptor expressed in CHO cells; assay type: cell-based; outline: as §1
T6 sequence (P35348 whole entry): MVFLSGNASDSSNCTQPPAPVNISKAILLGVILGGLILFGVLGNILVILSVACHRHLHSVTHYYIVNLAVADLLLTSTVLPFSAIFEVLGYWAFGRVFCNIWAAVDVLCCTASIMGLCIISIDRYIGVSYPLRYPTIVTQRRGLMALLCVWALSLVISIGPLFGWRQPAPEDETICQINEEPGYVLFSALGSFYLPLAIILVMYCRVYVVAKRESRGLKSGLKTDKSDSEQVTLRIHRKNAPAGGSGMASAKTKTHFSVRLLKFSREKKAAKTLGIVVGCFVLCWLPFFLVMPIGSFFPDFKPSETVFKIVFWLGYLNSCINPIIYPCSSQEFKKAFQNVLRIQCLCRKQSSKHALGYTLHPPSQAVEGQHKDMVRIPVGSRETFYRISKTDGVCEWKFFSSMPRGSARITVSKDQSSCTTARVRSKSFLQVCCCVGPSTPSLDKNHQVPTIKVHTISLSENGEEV

[15] = test system: PC-3; assay: Antiangiogenic activity in human PC3 cells xenografted in NU/NU mouse assessed as reduction vascularization at 3 mg/kg by immunohistochemistry; assay type: functional, organism-based; set-up: dose 3 mg/kg
Outline: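 Vascularization of PC-3 flank tumors from nude mice dosed orally was assessed by immunohistochemistry with rat anti-mouse CD31 monoclonal antibody as endothelial marker. Doses were 0.3, 1 and 3 mg/kg.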

[16] = test system: PC-3; assay: Induction of apoptosis in human PC3 cells xenografted in NU/NU mouse assessed as DNA fragmentation at 0.3 to 3 mg/kg by agarose gel electrophoresis; assay type: functional, organism-based
Outline: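 DNA from PC-3 subcutaneous tumors of orally treated nude mice was run on an electrophoretic gel. Apoptosis was scored as a DNA ladder pattern.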

| Compound | IC50 [1] [µM] | EC50 [2] [µM] | Ki [3] [µM] | EC50 [4] [µM] | Ki [7] [µM] | IC50 [9] [µM] | IC50 [10] [µM] | IC50 [12] [µM] | Ki [14] [µM] | also measured |
| --- | --- | --- | --- | --- | --- | --- | --- | --- | --- | --- |
| COc1cc2nc(N(C)CCCCCCN(C)C(=O)C3COc4ccccc4O3)nc(N)c2cc1OC (stereo unspecified) | 4.61 | 10 | 0.00158 | 10 | 0.000933 | 9.25 | 8.4 | 9.8 | 0.00186 | pKb [5]: 8.64; EC50 ([6]; lncap): 10 µM; pKb [8]: 8.35; pKb [11]: 8.51; EC50 ([13]; du-145): 10 µM |
| COc1cc2nc(N3CCN(C(=O)C4COc5ccccc5O4)CC3)nc(N)c2cc1OC (stereo unspecified) [DOXAZOSIN] | 28.1 | 40.4 |  | > 100 |  | 37.4 | 38.6 | 43 |  | Activity [15]: Active; EC50 ([6]; Homo sapiens, LNCaP, 24 h, read-out: EC50): 100 µM; EC50 [9]: > 100 µM; EC50 [10]: > 100 µM; Activity [16]: Active; EC50 [12]: 40.4 µM; EC50 ([13]; Homo sapiens, DU-145, 24 h): > 100 µM |
| COc1cc2nc(N3CCN(C(=O)C4COc5ccccc5O4)[C@@H]4CCCC[C@@H]43)nc(N)c2cc1OC (single isomer, unassigned) |  |  | 0.00049 |  | 0.00141 |  | 1.02 |  | 0.00339 |  |
